Assay results published in publication PMC4372064 (ACS Chemical Neuroscience, 2014).
Entries after “also recorded” stand apart in the source; their conditions may differ. Read-outs that look alike come from different tables or passages of the source.

How the values were obtained:
[1] = tested on: voltage-gated sodium channels in rat embryonic cortical neurons; experiment: Whole-cell patch clamp, inactivation protocol, rat embryonic cortical neurons; type: cell-based; details: 10 μM
[2] = tested on: rat (behavioral toxicity); details: po, h]; cited from earlier work
[3] = tested on: Na+ currents in CAD cells; details: 100 μM; cited from earlier work
[4] = tested on: voltage-gated sodium channels in rat embryonic cortical neurons; experiment: Whole-cell patch clamp, steady-state activation, rat embryonic cortical neurons; type: cell-based; details: 10 μM
[5] = tested on: rats (tibial-nerve injury model); experiment: Tibial-nerve injury; type: in vivo, rat
[6] = tested on: mice (formalin pain model); details: 8 mg/kg; cited from earlier work
[7] = biological target: T1, sodium channels in CAD cells (Mus musculus, UniProt Q62205); details: cited from earlier work
T1 sequence (Q62205 whole entry): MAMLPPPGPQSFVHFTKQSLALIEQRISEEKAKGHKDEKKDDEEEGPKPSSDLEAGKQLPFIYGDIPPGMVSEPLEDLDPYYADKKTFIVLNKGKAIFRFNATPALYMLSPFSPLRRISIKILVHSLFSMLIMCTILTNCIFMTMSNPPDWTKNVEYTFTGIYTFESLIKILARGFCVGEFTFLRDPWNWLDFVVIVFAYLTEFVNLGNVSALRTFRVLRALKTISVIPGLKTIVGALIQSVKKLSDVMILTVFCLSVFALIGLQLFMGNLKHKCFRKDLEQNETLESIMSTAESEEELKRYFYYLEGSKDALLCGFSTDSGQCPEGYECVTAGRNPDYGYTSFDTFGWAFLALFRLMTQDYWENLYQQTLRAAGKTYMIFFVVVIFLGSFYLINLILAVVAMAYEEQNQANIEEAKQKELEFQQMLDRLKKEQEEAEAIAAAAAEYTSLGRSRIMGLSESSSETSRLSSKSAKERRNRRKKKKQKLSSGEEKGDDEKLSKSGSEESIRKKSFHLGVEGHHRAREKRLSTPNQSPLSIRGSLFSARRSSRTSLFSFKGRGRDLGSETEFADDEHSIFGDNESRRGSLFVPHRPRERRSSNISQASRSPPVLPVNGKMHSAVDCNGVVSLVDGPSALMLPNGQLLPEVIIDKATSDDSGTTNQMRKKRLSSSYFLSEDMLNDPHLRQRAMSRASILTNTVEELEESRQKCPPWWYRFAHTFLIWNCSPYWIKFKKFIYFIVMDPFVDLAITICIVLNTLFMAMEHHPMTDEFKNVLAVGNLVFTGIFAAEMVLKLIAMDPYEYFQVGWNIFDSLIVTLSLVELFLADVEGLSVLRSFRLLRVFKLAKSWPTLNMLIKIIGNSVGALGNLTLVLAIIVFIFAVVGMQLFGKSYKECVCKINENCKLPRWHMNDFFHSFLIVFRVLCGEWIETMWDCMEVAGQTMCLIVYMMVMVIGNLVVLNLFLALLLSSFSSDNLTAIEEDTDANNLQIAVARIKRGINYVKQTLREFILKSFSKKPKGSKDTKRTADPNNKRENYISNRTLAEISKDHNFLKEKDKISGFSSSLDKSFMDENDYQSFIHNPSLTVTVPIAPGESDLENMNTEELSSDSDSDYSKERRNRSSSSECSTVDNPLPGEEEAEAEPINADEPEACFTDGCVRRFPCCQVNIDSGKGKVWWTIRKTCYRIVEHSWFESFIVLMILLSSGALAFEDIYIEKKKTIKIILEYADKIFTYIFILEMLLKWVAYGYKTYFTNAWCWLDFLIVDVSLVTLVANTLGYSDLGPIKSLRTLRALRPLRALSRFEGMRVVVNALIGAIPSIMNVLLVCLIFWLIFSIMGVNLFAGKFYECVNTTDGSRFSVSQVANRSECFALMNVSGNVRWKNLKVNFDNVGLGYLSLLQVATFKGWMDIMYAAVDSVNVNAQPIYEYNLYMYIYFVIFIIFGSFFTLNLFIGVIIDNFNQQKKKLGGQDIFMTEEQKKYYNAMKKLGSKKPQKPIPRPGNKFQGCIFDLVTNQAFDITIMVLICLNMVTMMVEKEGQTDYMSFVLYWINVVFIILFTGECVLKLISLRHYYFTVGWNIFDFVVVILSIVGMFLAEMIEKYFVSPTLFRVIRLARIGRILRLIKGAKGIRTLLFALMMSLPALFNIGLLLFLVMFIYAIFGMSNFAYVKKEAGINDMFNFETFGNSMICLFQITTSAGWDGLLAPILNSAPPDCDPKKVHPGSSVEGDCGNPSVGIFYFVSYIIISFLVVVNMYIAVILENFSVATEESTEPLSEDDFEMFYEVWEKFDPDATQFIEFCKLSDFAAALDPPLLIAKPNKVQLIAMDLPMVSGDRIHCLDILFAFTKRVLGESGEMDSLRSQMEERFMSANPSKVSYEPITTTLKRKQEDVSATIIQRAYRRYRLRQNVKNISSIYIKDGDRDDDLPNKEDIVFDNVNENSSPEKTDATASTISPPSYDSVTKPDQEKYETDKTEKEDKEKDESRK

rat (MES seizure model) = details: po, (95% CI), cited from earlier work
[8] = tested on: mice (6 Hz psychomotor seizure model); details: ip, 32 mA, [time of peak effect, h], (95% CI); cited from earlier work
[9] = tested on: voltage-gated sodium channels in rat embryonic cortical neurons; type: cell-based; details: 10 μM
scMet seizure model = details: cited from earlier work
[10] = tested on: Na+ currents in CAD cells; experiment: Whole-cell patch clamp, frequency; type: cell-based, mouse; details: 100 μM
In short: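 Whole-cell voltage clamp was done at room temperature on CAD cells (Ham's F12/DMEM, 10% FBS, 1% pen/strep, 37 °C, 5% CO2, passaged 1:5 every 3–5 days). Criteria were access resistance <3 MΩ and −P/4 leak subtraction. Cells were held at −80 mV and given 20 ms pulses to −10 mV at 10 Hz. Peak currents were compared with the first pulse against 0.1% DMSO control, with test compound at 10 or 100 μM.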

[11] = biological target: T1, sodium channels in CAD cells; experiment: Whole-cell patch clamp, steady-state fast inactivation, CAD cells; type: cell-based
In short: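 CAD cells were recorded by whole-cell clamp at room temperature, with 3 s between pulses. Steady-state fast inactivation was induced by a previously described protocol. Test compound was applied at 10 μM (10–200 μM for one compound) versus 0.1% DMSO control. Each recording was fitted to a Boltzmann function to give V1/2 and slope k, which were averaged (mean ±SEM). Cells numbered 3–7 per condition, compared by Student's t test or one-way ANOVA.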

mice (MES seizure model) = details: ip, (95% CI), cited from earlier work

**Q.** With `COC[C@@H](NC(C)=O)C(=O)NCc1ccccc1` [(R)-2, (R)-N-benzyl 2-N-acetamido-3-methoxypropionamide] as the compound, how does the “effect on sodium channel inactivation (in words)” value [1] read?
**A.** neither parent compound affected inactivation

**Q.** What about the “Tox, TD50 (behavioral toxicity)” value [2] of the same compound?
**A.** >500 [0.5] mg/kg

**Q.** What about the “reduction of Na+ currents, frequency (use)-dependence” value [3] of the same compound?
**A.** ~8.8%

**Q.** What about the “effect on steady-state activation of VGSCs (in words)” value [4] of the same compound?
**A.** neither 10 μM (R)-2 nor 10 μM (S)-3 affected the steady-state activation

**Q.** What about the “reversal of tactile hypersensitivity (% of preinjury values)” value ([5]; TNI day 14, 10 mg/kg ip, 1 h after administration) of the same compound?
**A.** ~72%

**Q.** And the “activity in the second (inflammation) phase of the formalin model” value [6]?
**A.** effective

**Q.** What about the “effect on sodium channel fast inactivation” value [7] of the same compound?
**A.** did not

**Q.** And the “MES, ED50” value (rat (MES seizure model); [time of peak effect, h])?
**A.** 3.9 mg/kg

**Q.** And the “6 Hz ED50” value [8]?
**A.** 10 mg/kg

**Q.** And the “effect on steady-state fast inactivation (in words)” value [9]?
**A.** neither (R)-2 nor (S)-3 affected fast inactivation

**Q.** Which “effect on sodium channel inactivation (in words)” value [1] does the source give for `C[C@H](NCc1ccc(OCc2cccc(F)c2)cc1)C(N)=O` [(S)-3, (S)-2-(4′-((3″-fluoro)benzyloxy)benzyl)aminopropionamide] here?
**A.** neither parent compound affected inactivation

**Q.** And the “scMet ED50” value (scMet seizure model)?
**A.** 27 mg/kg

**Q.** What about the “inhibition of Na+ current, frequency (use)-dependence” value [10] of the same compound?
**A.** ~13%

**Q.** And the “effect on VGSC fast inactivation” value [11]?
**A.** promoted fast inactivation of VGSCs

**Q.** What about the “hyperpolarizing shift in V1/2 of fast inactivation vs control (maximum)” value ([11]; 200 μM) of the same compound?
**A.** ~21.6 mV

**Q.** What about the “MES, ED50” value (mice (MES seizure model)) of the same compound?
**A.** 4.1 (3.0–5.5) mg/kg

**Q.** What about the “effect on steady-state activation of VGSCs (in words)” value [4] of the same compound?
**A.** neither 10 μM (R)-2 nor 10 μM (S)-3 affected the steady-state activation

**Q.** And the “effect on mechanical/tactile hypersensitivity (in words)” value ([5]; TNI day 14, single ip administration, 10 mg/kg)?
**A.** no effect; also recorded: without effect

**Q.** And the “MES, ED50” value (rat (MES seizure model))?
**A.** 12 (10–14) mg/kg

**Q.** And the “effect on steady-state fast inactivation (in words)” value [9]?
**A.** neither (R)-2 nor (S)-3 affected fast inactivation

**Q.** With `NC(=O)N1c2ccccc2C=Cc2ccccc21` [carbamazepine] as the compound, how does the “effect on tactile hypersensitivity (in words)” value ([5]; TNI, 65 mg/kg, ip) read?
**A.** ineffective

**Q.** With `O=C1NC(=O)C(c2ccccc2)(c2ccccc2)N1` [phenytoin] as the compound, how does the “MES, ED50” value (mice (MES seizure model); [time of peak effect, h]) read?
**A.** 9.5 mg/kg

**Q.** And the “MES, ED50” value (rat (MES seizure model); [time of peak effect, h])?
**A.** 30 mg/kg
